Compounds with a hit are over-represented: about 11% of the library has one in this group of screens.
TNAP act mid DEA = human TNAP activation, intermediate phosphate acceptor; purified TNAP, CDP-star luminescence, 100 mM DEA, 30 min; stronger effect = higher value; scale: 0 levamisole-inhibited, 1 vehicle-only enzyme; P05186; 64,000 tested, under 10 active; activation factor at 20 µM; AID 813;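 active = activation factor of at least 2 at 20 µM, relative to controls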
M1 antag = M1 muscarinic receptor (rat) antagonism. actives 3.4% (n = 64,000). P08482. AID 628. B-score at 10 µM. CHO-M1 cells, Fluo-4 calcium, ACh EC80 antagonist mode; stronger effect = lower value;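 active = calcium fluorescence response, raw or row-and-column corrected B-score, differing from the plate sample mean either way at a set confidence level, mostly lower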
D1 allo mod = allosteric modulators of human D1 dopamine receptor; P21728; HEK293 D1, CRE-luciferase, dopamine EC30 potentiation; actives deviate in either direction; B-score at 10 µM; actives 5.9% (n = 58,000);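 active = luminescence count or its row- and column-corrected plate score outside the 99.7% band of the plate's sample wells, on either side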
S1P1 ag-PAM = S1P1 (human) agonism or agonism potentiation. P21453. S1P1 CRE-bla cells, forskolin, beta-lactamase FRET, potentiator mode; S1P1 agonist co-added at EC20, 2 nM; 100% = saturating reference agonist, 0% = basal. activation, % at 9.5 µM. actives 0.57% (n = 56,000);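 active = activation above a cutoff set at the mean activation of all tested compounds plus 3 SD, cut at about 54% in these data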;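 also: forskolin at 4 µM as EC80 and the EC20 agonist is SEW2871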
Target sequence (P21453 whole entry, looked up): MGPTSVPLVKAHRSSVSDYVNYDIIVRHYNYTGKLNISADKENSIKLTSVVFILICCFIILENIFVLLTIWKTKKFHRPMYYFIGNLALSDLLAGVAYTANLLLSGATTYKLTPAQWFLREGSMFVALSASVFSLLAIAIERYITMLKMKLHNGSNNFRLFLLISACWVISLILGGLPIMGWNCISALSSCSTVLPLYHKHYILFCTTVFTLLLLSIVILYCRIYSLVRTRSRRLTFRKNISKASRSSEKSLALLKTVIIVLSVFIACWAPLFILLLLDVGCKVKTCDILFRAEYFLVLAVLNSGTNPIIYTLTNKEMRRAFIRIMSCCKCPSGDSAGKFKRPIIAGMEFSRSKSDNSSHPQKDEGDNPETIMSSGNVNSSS
S1P3 ag = S1P3 (human) receptor agonism. Q99500. S1P3 NFAT-BLA reporter cells, FRET ratio; relative to 1 µM S1P, basal subtracted. activation, % at 4.5 µM. actives 0.1% (n = 60,000). AID 373;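 active = activation above the screen-wide mean plus 3 SD, cut at about 4.5% in these data, passing the limit was not always enough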
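Assay system: CHO cells stably expressing human S1P3, Gα16 and NFAT-β-lactamase reporter. Timing: overnight plating, 4 h compound 37 °C, 2 h substrate RT. Signal: β-lactamase FRET emission ratio 460/535 nm. Measure: percent activation versus median 1 µM S1P response, basal-subtracted, per plate. Repeats: primary screen single test, confirmation screen in triplicate.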
M1 agonist = agonists of M1 muscarinic receptor; actives 3% (n = 64,000); CHO-M1 cells, Fluo-4 calcium fluorescence, agonist mode; stronger effect = higher value; AID 626; B-score at 10 µM;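 active = fluorescence rise, raw or as B-score row- and column-corrected plate score, outside the 99.7% band of its plate's samples, either direction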
Numbers stand for hits; i = inactive; nt = not tested or not shown.

SMILES | TNAP act mid DEA | M1 antag | D1 allo mod | S1P1 ag-PAM | S1P3 ag | M1 agonist
O=C(NCc1ccco1)c1cc2ccc(O)cc2oc1=O | i | i | i | i | 12 | i
COCc1cc(=O)[nH]c(/N=C(\N)Nc2ccc(C)cc2)n1 | i | i | i | i | i | i
O=C1c2cccnc2C(=O)N1Cc1ccccc1 | i | i | i | i | i | i
CC(C)(C)n1ncc2c(=O)n(CC(=O)NCc3ccccc3)cnc21 | i | i | -5.4 | i | i | i
CCCn1c(SCc2cc(=O)[nH]c3ccccc23)nc2c1c(=O)n(C)c(=O)n2C | i | i | 6 | i | i | i
O=C(Nc1ccc(Cl)cc1)N1CCC(c2nc(-c3ccc(F)cc3)no2)CC1 | i | i | i | 57 | i | i
CCOC(=O)c1cc2oc(C(c3nnnn3C3CCCCC3)N3CCOCC3)cc2[nH]1 (stereo not given) | i | i | i | nt | nt | i
CCN(CC)c1ccc2c(c1)oc(=O)c1c(Cl)cc(=O)oc12 | i | i | i | i | i | 45
CCNC(=O)N(C(=O)NCC)n1c(C)nnc1C | i | i | i | i | i | i
CS(=O)(=O)N(Cc1ccc(C(=O)NCc2ccco2)cc1)c1ccccc1 | i | 1.9 | i | nt | i | i
CCCCN1CCc2c([nH]c3c(C)cccc23)C1=O | i | i | i | i | i | i
CC(Oc1ccc(Cl)cc1Cl)C(=O)Nc1ccc(N2CCN(C)CC2)cc1 (stereo not given) | i | i | -4.8 | nt | i | i
N#CC1=C(N)Oc2n[nH]c(-c3ccc(F)cc3)c2C1c1ccncc1 (stereo not given) | i | i | i | i | i | i
COc1ccc2nc(NCc3ccccc3)[nH]c2c1 | i | i | -4.1 | i | i | i
CCOC(=O)C1=C(CSc2nncn2C)NC(=O)NC1c1cc(OCC)ccc1OCC (stereo not given) | i | i | i | nt | i | i
CN1CCN(S(=O)(=O)c2ccc(-c3ccc(Cl)cc3)cc2)CC1 | i | i | -4.9 | i | i | i
c1cnc(N2CCN(c3ncnc4c3oc3ccccc34)CC2)nc1 | i | i | i | i | i | 3.2
Cc1sc(NC(=O)c2cccs2)nc1-c1ccccc1 | i | i | i | i | i | i
COc1cc(NC(=O)Nc2cccc(Cl)c2)c(OC)cc1NC(=O)CN1CCCCC1 | i | i | -4 | i | i | i
CCCCCn1c(N2CCN(c3cccc(Cl)c3)CC2)nc2c1c(=O)[nH]c(=O)n2C | i | i | 4.94 | i | i | i
CCn1c(SCC(=O)NC(=O)Nc2ccc3c(c2)OCCO3)nnc1-c1cccs1 | i | i | i | i | i | i
COc1cccc(NC(=O)c2cn(C)c(=O)c3cc(OC)c(OC)cc23)c1 | i | i | i | i | i | i
CCOc1ccc(NC(=O)c2nnn(CC(=O)Nc3ccccc3OCC)c2N)cc1 | i | i | i | i | i | i
COc1ccc(-c2noc(Cc3ccccc3OC)n2)cc1 | i | i | i | i | i | i
Cc1ccc(-c2nc(-c3ccccn3)no2)cc1 | i | i | -7.6 | nt | i | i
SMILES | TNAP act mid DEA | M1 antag | D1 allo mod | S1P1 ag-PAM | S1P3 ag | M1 agonist
Cc1[nH]c2ccccc2c1C(=O)CN1CCCCC1CCO (stereo not given) | i | i | i | i | i | i
Cc1ccc(-c2nc(-c3ccccn3)no2)cc1Cl | i | i | -4.4 | i | i | i
O=C(Nc1ccc(N2CCCC2)c(Cl)c1)c1ccc(Br)o1 | i | i | i | 97 | i | i
COc1cccc(OC)c1C(=O)Nc1cc(Cl)ccc1N1CCOCC1 | i | i | i | i | i | i
CC(C)c1ccc2oc(-c3ccc(N)cc3)nc2c1 | i | i | -5.97 | 54.0 | i | i
CSc1ccccc1NC(=O)CN(c1ccccc1)S(=O)(=O)N(C)C | i | i | nt | nt | i | i
Cc1nnc(NC(=O)C2CCCN(S(=O)(=O)Cc3ccccc3)C2)s1 (stereo not given) | i | i | i | nt | nt | i
Cc1cc(C(=O)CSc2nn(-c3ccccc3)c(=S)s2)c(C)n1Cc1ccco1 | i | i | -4.7 | nt | nt | i

Screening data (PubChem)
